# Measured values reported in ChEMBL document CHEMBL1149144, “Structure-based design of potent retinoid X receptor alpha agonists” (J Med Chem, 2004).
# Key:
# [1] = biological target: T1, Retinoic acid receptor RXR-alpha (Homo sapiens, UniProt P19793); assay: Effective concentration for Retinoid X receptor alpha activity in CV-1 cells; format: functional, cell-based
# T1 sequence (P19793 whole entry): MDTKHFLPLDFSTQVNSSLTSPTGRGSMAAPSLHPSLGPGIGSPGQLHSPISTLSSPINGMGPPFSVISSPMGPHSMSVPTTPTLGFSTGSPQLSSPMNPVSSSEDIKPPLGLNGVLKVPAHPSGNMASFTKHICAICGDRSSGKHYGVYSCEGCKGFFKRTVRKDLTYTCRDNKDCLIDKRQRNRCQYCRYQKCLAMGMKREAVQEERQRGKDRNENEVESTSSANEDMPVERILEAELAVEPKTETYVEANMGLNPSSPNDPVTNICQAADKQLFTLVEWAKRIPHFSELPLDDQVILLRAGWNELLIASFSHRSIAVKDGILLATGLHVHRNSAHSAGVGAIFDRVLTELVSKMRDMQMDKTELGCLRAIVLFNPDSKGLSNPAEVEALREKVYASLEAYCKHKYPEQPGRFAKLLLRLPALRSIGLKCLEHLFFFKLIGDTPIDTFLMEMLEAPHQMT
# In short: (§1)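 CV-1 monkey kidney cells transiently transfected with a full-length hRXRα expression vector (RXRα) or a GAL4-hRARα vector (RARα), each with an RXRα- or RARα-responsive reporter gene construct. Top concentration 10 µM; EC50 calculated from the reporter response.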
# [2] = biological target: T2, Retinoic acid receptor alpha (Homo sapiens, UniProt P10276); assay: Effective concentration for Retinoic acid receptor alpha activity in CV-1 cells; format: functional, cell-based; in short: as §1
# T2 sequence (P10276 whole entry): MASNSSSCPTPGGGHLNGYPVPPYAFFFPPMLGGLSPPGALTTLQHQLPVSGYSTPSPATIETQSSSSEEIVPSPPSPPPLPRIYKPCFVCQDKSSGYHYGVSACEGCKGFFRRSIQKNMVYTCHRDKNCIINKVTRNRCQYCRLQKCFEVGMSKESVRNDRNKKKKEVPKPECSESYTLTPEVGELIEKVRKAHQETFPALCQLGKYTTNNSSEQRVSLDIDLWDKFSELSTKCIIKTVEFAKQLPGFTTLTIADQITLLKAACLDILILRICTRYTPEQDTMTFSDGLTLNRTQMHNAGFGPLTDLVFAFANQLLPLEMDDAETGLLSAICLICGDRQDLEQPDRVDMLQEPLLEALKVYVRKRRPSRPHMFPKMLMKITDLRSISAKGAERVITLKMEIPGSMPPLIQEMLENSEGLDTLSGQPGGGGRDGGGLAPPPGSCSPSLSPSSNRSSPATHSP
# [3] = biological target: T2, Retinoic acid receptor alpha; assay: Binding affinity for retinoic acid receptor alpha (RARalpha), using 9-cis-[3H]-retinoic acid
# In short: (§2)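 Scintillation proximity binding assay; Ki from competition of 2.5 nM 9-cis-RA at RXRα and RARα, with test compound up to 10 µM.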
# [4] = biological target: T1, Retinoic acid receptor RXR-alpha; assay: Binding affinity for retinoid X receptor alpha (RXRalpha), using 9-cis-[3H]-retinoic acid; in short: as §2
# [5] = biological target: T1, Retinoic acid receptor RXR-alpha; assay: Effective concentration for Retinoid X receptor alpha activity in CV-1 cells; Partial agonist; format: functional, cell-based; in short: as §1
# [6] = test system: Mus musculus; assay: Antihyperglycemic activity of compound at 100 mg/kg was measured as percent glycosylated hemoglobin in vivo in mice; format: functional
# In short: (§3)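 Male diabetic db/db mice given vehicle or compound in vehicle orally.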
# [7] = test system: Mus musculus; assay: Antihyperglycemic activity of compound at 10 mg/kg was determined in vivo in mice; format: functional
# In short: (§4)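 Male diabetic db/db mice were given the test agent orally in vehicle, with a vehicle-only control group.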
# [8] = test system: Mus musculus; assay: Antihyperglycemic activity of compound at 100 mg/kg was determined in vivo in mice; format: functional; in short: as §4
# [9] = test system: Mus musculus; assay: Effect on percent change in weight of liver to body at 100 mg/kg was measured in vivo in mice; format: functional; in short: as §3
# [10] = test system: Rattus norvegicus; assay: Effect on nonesterified free fatty acid at 3 mg/kg was measured in vivo in rats; format: functional
# In short: (§5)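 Male Zucker diabetic fatty (ZDF) rats dosed orally with vehicle or compound in vehicle.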
# [11] = test system: Mus musculus; assay: Antihyperglycemic activity of compound at 30 mg/kg was determined in vivo in mice; format: functional; in short: as §4
# [12] = test system: Rattus norvegicus; assay: Effect on percent change in weight of liver to body at 30 mg/kg was measured in vivo in rats; format: functional; in short: as §5
# [13] = test system: Rattus norvegicus; assay: Effect on percent change in weight of liver to body at 3 mg/kg was measured in vivo in rats; format: functional; in short: as §5
# [14] = test system: Rattus norvegicus; assay: Effect on aspartate aminotransferase release by liver at 10 mg/kg was measured in vivo in rats; format: functional; in short: as §5
# [15] = test system: Mus musculus; assay: Effect on percent change in weight of liver to body at 10 mg/kg was measured in vivo in mice; format: functional; in short: as §3
# [16] = test system: Mus musculus; assay: Effect on nonesterified free fatty acid at 30 mg/kg was measured in vivo in mice; format: functional; in short: as §3
# [17] = test system: Rattus norvegicus; assay: Effect on nonesterified free fatty acid at 30 mg/kg was measured in vivo in rats; format: functional; in short: as §5
# [18] = test system: Rattus norvegicus; assay: Antihyperglycemic activity of compound at 3 mg/kg was measured as percent glycosylated hemoglobin in vivo in rats; format: functional; in short: as §5
# [19] = test system: Rattus norvegicus; assay: Effect on aspartate aminotransferase release by liver at 3 mg/kg was measured in vivo in rats; format: functional; in short: as §5
# [20] = test system: Rattus norvegicus; assay: Antihyperglycemic activity of compound at 10 mg/kg was measured as percent glycosylated hemoglobin in vivo in rats; format: functional; in short: as §5
# [21] = test system: Rattus norvegicus; assay: Effect on nonesterified free fatty acid at 10 mg/kg was measured in vivo in rats; format: functional; in short: as §5
# [22] = test system: Rattus norvegicus; assay: Effect on lipid hydrolysis at 3 mg/kg was measured in vivo in rats; format: functional
# In short: (§6)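 Male Zucker diabetic fatty (ZDF) rats were given the test agent orally in vehicle, with a vehicle-only control group.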
# [23] = test system: Mus musculus; assay: Effect on aspartate aminotransferase release by liver at 10 mg/kg was measured in vivo in mice; format: functional; in short: as §3
# [24] = test system: Mus musculus; assay: Effect on lipid hydrolysis at 10 mg/kg was measured in vivo in mice; format: functional; in short: as §4
# [25] = test system: Mus musculus; assay: Antihyperglycemic activity of compound at 30 mg/kg was measured as percent glycosylated hemoglobin in vivo in mice; format: functional; in short: as §3
# [26] = test system: Mus musculus; assay: Effect on aspartate aminotransferase release by liver at 30 mg/kg was measured in vivo in mice; format: functional; in short: as §3
# [27] = test system: Mus musculus; assay: Antihyperglycemic activity of compound at 10 mg/kg was measured as percent glycosylated hemoglobin in vivo in mice; format: functional; in short: as §3
# [28] = test system: Rattus norvegicus; assay: Antihyperglycemic activity of compound at 10 mg/kg was determined in vivo in rats; format: functional; in short: as §6
# [29] = test system: Rattus norvegicus; assay: Effect on lipid hydrolysis at 10 mg/kg was measured in vivo in rats; format: functional; in short: as §6
# [30] = test system: Rattus norvegicus; assay: Antihyperglycemic activity of compound at 3 mg/kg was determined in vivo in rats; format: functional; in short: as §6
# [31] = test system: Mus musculus; assay: Effect on nonesterified free fatty acid at 100 mg/kg was measured in vivo in mice; format: functional; in short: as §3
# [32] = test system: Rattus norvegicus; assay: Effect on lipid hydrolysis at 30 mg/kg was measured in vivo in rats; format: functional; in short: as §6
# [33] = test system: Rattus norvegicus; assay: Antihyperglycemic activity of compound at 30 mg/kg was measured as percent glycosylated hemoglobin in vivo in rats; format: functional; in short: as §5
# [34] = test system: Mus musculus; assay: Effect on nonesterified free fatty acid at 10 mg/kg was measured in vivo in mice; format: functional; in short: as §3
# [35] = test system: Mus musculus; assay: Effect on lipid hydrolysis at 100 mg/kg was measured in vivo in mice; format: functional; in short: as §4
# [36] = test system: Rattus norvegicus; assay: Effect on percent change in weight of liver to body at 10 mg/kg was measured in vivo in rats; format: functional; in short: as §5
# [37] = test system: Rattus norvegicus; assay: Effect on aspartate aminotransferase release by liver at 30 mg/kg was measured in vivo in rats; format: functional; in short: as §5
# [38] = test system: Mus musculus; assay: Effect on aspartate aminotransferase release by liver at 100 mg/kg was measured in vivo in mice; format: functional; in short: as §3
# [39] = test system: Rattus norvegicus; assay: Antihyperglycemic activity of compound was determined in vivo in rats; format: functional; in short: as §6
# [40] = test system: Mus musculus; assay: Effect on percent change in weight of liver to body at 30 mg/kg was measured in vivo in mice; format: functional; in short: as §3
# [41] = test system: Mus musculus; assay: Effect on lipid hydrolysis at 30 mg/kg was measured in vivo in mice; format: functional; in short: as §4
compound,measurement,setting,value
Cc1oc(/C=C/C(=O)O)cc1Cc1ccc2c(c1)C(C)(C)CCC2(C)C,EC50,[1],106 nM
same,EC50,[2],> 10000 nM
same,Ki,[3],> 1000 nM
same,Ki,[4],158 nM
CC1(C)CCC(C)(C)c2cc(C3CCCc4sc(/C=C/C(=O)O)cc43)ccc21 (stereo not given),EC50,[1],20 nM
same,EC50,[2],> 10000 nM
same,Ki,[3],> 1000 nM
same,Ki,[4],40 nM
O=C1NC(=O)/C(=C/c2ccc(-c3cccc(C(F)(F)F)c3)o2)S1,Ki,[4],7400 nM
CC1(C)CCC(C)(C)c2cc(Cc3coc(/C=C/C(=O)O)c3)ccc21,Ki,[3],> 1000 nM
same,Ki,[4],138 nM
CC1(C)CCC(C)(C)c2cc(C3CCCc4oc(/C=C/C(=O)O)nc43)ccc21 (stereo not given),EC50,[1],42 nM
same,Ki,[3],> 1000 nM
same,Ki,[4],158 nM
CCCOc1cc2c(cc1C1CCCc3oc(/C=C/C(=O)O)cc31)C(C)(C)CCC2(C)C (stereo not given),EC50,[2],> 10000 nM
same,Ki,[3],> 1000 nM
same,Ki,[4],100 nM
same,EC50,[5],137 nM
CC1(C)CCC(C)(C)c2cc(C3CCCc4oc(/C=C/C(=O)O)cc43)ccc21 (racemic),Activity,[6],8.51%
same,Activity,[7],346 mg/dL
same,EC50,[1],3 nM
same,Activity,[8],233 mg/dL
same,Activity,[9],9.33%
same,Activity,[10],0.8 m equiv l-1
same,Activity,[11],309 mg/dL
same,Activity,[12],7.06%
same,EC50,[2],> 10000 nM
same,Activity,[13],5.74%
same,Activity,[14],108 U l-1
same,Activity,[15],8.23%
same,Activity,[16],0.56 m equiv l-1
same,Activity,[17],0.38 m equiv l-1
same,Activity,[18],7.75%
same,Activity,[19],98 U l-1
same,Activity,[20],7.44%
same,Activity,[21],0.49 m equiv l-1
same,Activity,[22],2462 mg/dL
same,Activity,[23],137 U l-1
same,Activity,[24],91 mg/dL
same,Activity,[25],8.84%
same,Activity,[26],116 U l-1
same,Activity,[27],9.41%
same,Ki,[3],> 1000 nM
same,Ki,[4],6 nM
same,Activity,[28],129 mg/dL
same,Activity,[29],2199 mg/dL
same,Activity,[30],147 mg/dL
same,Activity,[31],0.4 m equiv l-1
same,Activity,[32],1353 mg/dL
same,Activity,[33],7.04%
same,Activity,[34],0.45 m equiv l-1
same,Activity,[35],62 mg/dL
same,Activity,[36],6.56%
same,Activity,[37],136 U l-1
same,Activity,[38],158 U l-1
same,Activity,[39],118 mg/dL
same,Activity,[40],8.58%
same,Activity,[41],83 mg/dL
"CC1(C)CCC(C)(C)c2cc(C3CCCc4oc(/C=C/C(=O)O)cc43)ccc21 (single isomer, unassigned)",EC50,[1],40 nM
same,EC50,[2],> 10000 nM
same,Ki,[3],> 1000 nM
same,Ki,[4],200 nM
CC1(C)CCC(C)(C)c2cc(C3CCCc4oc(/C=C/C(=O)O)cc43)ccc21 (stereo in doubt),EC50,[1],5 nM
same,EC50,[2],> 10000 nM
same,Ki,[3],> 1000 nM
same,Ki,[4],5 nM
CC1(C)CCC(C)(C)c2cc(C3CCCc4oc(/C=C/C(=O)O)cc43)ccc21 (stereo in doubt; 60),EC50,[1],97 nM
same,EC50,[2],> 790 nM
same,Ki,[3],> 1000 nM
same,Ki,[4],90 nM
